Data taken from ChEMBL document CHEMBL5236662, “Synthesis and biological evaluation of tert-butyl ester and ethyl ester prodrugs of L-γ-methyleneglutamic acid amides for cancer” (Bioorg Med Chem, 2023).

Key:
SK-BR-3 = assay: Antiproliferative activity against human SK-BR-3 cells assessed as inhibition of cell growth incubated for 72 hrs by Hoechst 33342/propidium iodide staining based fluorescence analysis; format: functional; conditions: SK-BR-3, 72 h
[1] = Cytotoxicity against human MCF-10A cells assessed as inhibition of cell growth incubated for 72 hrs by Hoechst 33342/propidium iodide staining based fluorescence analysis; format: toxicity; conditions: human, MCF-10A cells
MDA-MB-231 = assay: Antiproliferative activity against human MDA-MB-231 cells assessed as inhibition of cell growth incubated for 72 hrs by Hoechst 33342/propidium iodide staining based fluorescence analysis; format: functional; conditions: MDA-MB-231, 72 h
MCF7 [2] = assay: Antiproliferative activity against human MCF7 cells assessed as inhibition of cell growth incubated for 72 hrs by Hoechst 33342/propidium iodide staining based fluorescence analysis; format: functional; conditions: MCF7, 72 h
[3] = Antiproliferative activity against human BNC3 cells assessed as inhibition of cell growth incubated for 72 hrs by CCK-8 assay; format: functional, cell-based; conditions: BNC3, 72 h
Procedure, shortened: (§1)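 Primary patient-derived glioblastoma lines were grown in RPMI 1640 with 10% FBS. Cells were seeded at 3,000 per well and dosed 24 h later at 10, 50, 100, 200 and 300 μM for 24 or 72 h, with BiCNU as control. CCK-8 was added and OD450 read after 2 h at 37 °C. Data are % cell survival, from 3 independent replicates.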

[4] = Antiproliferative activity against human WSU-HN31 cells assessed as inhibition of cell growth incubated for 72 hrs by CCK-8 assay; format: functional, cell-based; conditions: WSU-HN31, 72 h
Procedure, shortened: (§2)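 Radiotherapy-resistant HNSCC lines were used: HN30 from pharynx SCC and HN31 from a lymph-node metastasis of the same patient. Cells in RPMI 1640 with 10% FBS were seeded at 3,000 per well and treated 24 h later with 10–300 μM (5 levels) for 24 or 72 h, with cisplatin as control. CCK-8 was read at OD450 after 2 h. Data are % survival, n = 3 independent experiments.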

BNC3 = assay: Antiproliferative activity against human BNC3 cells assessed as suppression of cell growth incubated for 24 to 72 hrs by CCK-8 assay; format: functional, cell-based; conditions: dose 10-300 µM, time 24-72 hrs; procedure, shortened: as §1
WSU-HN31 = assay: Antiproliferative activity against human WSU-HN31 cells assessed as suppression of cell growth incubated for 24 to 72 hrs by CCK-8 assay; format: functional, cell-based; conditions: dose 10-300 µM, time 24-72 hrs; procedure, shortened: as §2
[5] = Cytotoxicity against human MCF-10A cells assessed as inhibition of cell growth incubated for 24 hrs by Hoechst 33342/propidium iodide staining based fluorescence analysis; format: toxicity; conditions: human, MCF-10A cells
BNC6 = assay: Antiproliferative activity against human BNC6 cells assessed as suppression of cell growth incubated for 24 to 72 hrs by CCK-8 assay; format: functional, cell-based; conditions: dose 10-300 µM, time 24-72 hrs; procedure, shortened: as §1
[6] = Antiproliferative activity against human BNC6 cells assessed as inhibition of cell growth incubated for 72 hrs by CCK-8 assay; format: functional, cell-based; conditions: BNC6, 72 h; procedure, shortened: as §1
[7] = Antiproliferative activity against human WSU-HN30 cells assessed as inhibition of cell growth incubated for 72 hrs by CCK-8 assay; format: functional, cell-based; conditions: WSU-HN30, 72 h; procedure, shortened: as §2
WSU-HN30 = assay: Antiproliferative activity against human WSU-HN30 cells assessed as suppression of cell growth incubated for 24 to 72 hrs by CCK-8 assay; format: functional, cell-based; conditions: dose 10-300 µM, time 24-72 hrs; procedure, shortened: as §2
MCF7 [8] = assay: Antiproliferative activity against human MCF7 cells assessed as inhibition of cell growth incubated for 24 hrs by Hoechst 33342/propidium iodide staining based fluorescence analysis; format: functional; conditions: MCF7, 24 h

| Structure (SMILES) | IC50 (SK-BR-3) [µM] | IC50 at 72 h [1] [µM] | IC50 (MDA-MB-231) [µM] | IC50 (MCF7 [2]) [µM] | other results |
| --- | --- | --- | --- | --- | --- |
| C=C1C[C@@H](C(=O)OCC)NC1=O | > 1000 | > 1000 | > 1000 | > 1000 |  |
| C=C(C[C@H](N)C(=O)O)C(=O)Nc1ccc(F)cc1 |  | > 1000 |  |  | IC50 [3]: 182 µM; IC50 [4]: 202 µM; Activity (BNC3): Dose-Dependent Effect; Activity (WSU-HN31): Dose-Dependent Effect; IC50 at 24 h [5]: > 1000 µM; Activity (BNC6): Dose-Dependent Effect; IC50 [6]: 194 µM; IC50 [7]: 220 µM; Activity (WSU-HN30): Dose-Dependent Effect |
| C=C(C[C@H](NC(=O)OC(C)(C)C)C(=O)OC(C)(C)C)C(N)=O | < 1000 | > 1000 | > 1000 | < 1000 |  |
| C=C(C[C@H](N)C(=O)O)C(=O)Nc1ccc(Cl)cc1 |  | > 1000 |  |  | IC50 at 24 h [5]: > 1000 µM |
| C=C(C[C@H](NC(=O)OC(C)(C)C)C(=O)OC(C)(C)C)C(=O)N1CCCCC1 | < 1000 | > 1000 | < 1000 | < 1000 |  |
| C=C(C[C@H](NC(=O)OC(C)(C)C)C(=O)OCC)C(=O)Nc1ccccc1 | > 1000 | > 1000 | > 1000 | > 1000 |  |
| C=C(C[C@H](N)C(=O)O)C(N)=O |  | > 1000 |  |  | IC50 at 24 h [5]: > 1000 µM |
| C=C(C[C@H](NC(=O)OC(C)(C)C)C(=O)OCC)C(=O)Nc1ccc(F)cc1 | < 1000 | > 1000 | > 1000 | > 1000 |  |
| C=C1C[C@@H](C(=O)OC(C)(C)C)NC1=O | > 1000 | > 1000 | < 1000 | > 1000 |  |
| C=C(C[C@H](NC(=O)OC(C)(C)C)C(=O)OCC)C(=O)NCc1ccc([N+](=O)[O-])cc1 | < 1000 | > 1000 | > 1000 | > 1000 |  |
| C=C(C[C@H](NC(=O)OC(C)(C)C)C(=O)OC(C)(C)C)C(=O)NCc1ccc(F)cc1 | < 1000 | > 1000 | < 1000 | > 1000 |  |
| C=C(C[C@H](N)C(=O)O)C(=O)NCc1ccccc1 |  | > 1000 |  |  | IC50 [3]: 171 µM; IC50 (MCF7 [8]): > 1000 µM; IC50 [4]: 199 µM; Activity (BNC3): Dose-Dependent Effect; Activity (WSU-HN31): Dose-Dependent Effect; IC50 at 24 h [5]: > 1000 µM; Activity (BNC6): Dose-Dependent Effect; IC50 [6]: 188 µM; IC50 [7]: 119 µM; Activity (WSU-HN30): Dose-Dependent Effect |
| C=C(C[C@H](N)C(=O)O)C(=O)NCc1ccc([N+](=O)[O-])cc1 |  | > 1000 |  |  | IC50 [3]: 156 µM; IC50 [4]: 194 µM; Activity (BNC3): Dose-Dependent Effect; Activity (WSU-HN31): Dose-Dependent Effect; IC50 at 24 h [5]: > 1000 µM; Activity (BNC6): Dose-Dependent Effect; IC50 [6]: 180 µM; IC50 [7]: 91.8 µM; Activity (WSU-HN30): Dose-Dependent Effect |
| C=C(C[C@H](NC(=O)OC(C)(C)C)C(=O)OCC)C(=O)NCc1ccccc1 | < 1000 | > 1000 | > 1000 | > 1000 |  |
| C=C(C[C@H](N)C(=O)O)C(=O)NC1CC1 |  | > 1000 |  |  | IC50 [3]: 171 µM; IC50 [4]: 196 µM; Activity (BNC3): Dose-Dependent Effect; Activity (WSU-HN31): Dose-Dependent Effect; IC50 at 24 h [5]: > 1000 µM; Activity (BNC6): Dose-Dependent Effect; IC50 [6]: 187 µM; IC50 [7]: 105 µM; Activity (WSU-HN30): Dose-Dependent Effect |
| C=C(C[C@H](N)C(=O)O)C(=O)N1CCCCC1 |  | > 1000 |  |  | IC50 [3]: 158 µM; IC50 [4]: 207 µM; Activity (BNC3): Dose-Dependent Effect; Activity (WSU-HN31): Dose-Dependent Effect; IC50 at 24 h [5]: > 1000 µM; Activity (BNC6): Dose-Dependent Effect; IC50 [6]: 199 µM; IC50 [7]: 97 µM; Activity (WSU-HN30): Dose-Dependent Effect |
| C=C(C[C@H](NC(=O)OC(C)(C)C)C(=O)OC(C)(C)C)C(=O)Nc1ccccc1 | < 1000 | > 1000 | < 1000 | > 1000 |  |
| C=C(C[C@H](NC(=O)OC(C)(C)C)C(=O)OCC)C(=O)NCc1ccc(F)cc1 | < 1000 | > 1000 | > 1000 | > 1000 |  |
| C=C1C[C@@H](C(=O)OC(C)(C)C)N(C(=O)OC(C)(C)C)C1=O | > 1000 | > 1000 | < 1000 | > 1000 |  |
| C=C(C[C@H](NC(=O)OC(C)(C)C)C(=O)OC(C)(C)C)C(=O)NCc1ccc([N+](=O)[O-])cc1 | < 1000 | > 1000 | < 1000 | > 1000 |  |
| C=C(C[C@H](NC(=O)OC(C)(C)C)C(=O)OCC)C(=O)NC1CC1 | > 1000 | > 1000 | > 1000 | > 1000 |  |
| C=C(C[C@H](NC(=O)OC(C)(C)C)C(=O)OC(C)(C)C)C(=O)NC1CC1 | < 1000 | > 1000 | < 1000 | < 1000 |  |
| C=C1C[C@@H](C(=O)O)NC1=O | > 1000 | > 1000 | > 1000 | > 1000 |  |
| C=C1C[C@@H](C(=O)OCC)N(C(=O)OC(C)(C)C)C1=O | > 1000 | > 1000 | > 1000 | > 1000 |  |
| C=C(C[C@H](NC(=O)OC(C)(C)C)C(=O)OC(C)(C)C)C(=O)NCc1ccccc1 | < 1000 | > 1000 | < 1000 | > 1000 |  |
| C=C(C[C@H](NC(=O)OC(C)(C)C)C(=O)OCC)C(=O)Nc1ccc(Cl)cc1 | < 1000 | > 1000 | > 1000 | > 1000 |  |
| O=NN(CCCl)C(=O)NCCCl [CARMUSTINE] |  |  |  |  | IC50 [3]: 157 µM; IC50 [6]: 160 µM |
| C=C(C[C@H](NC(=O)OC(C)(C)C)C(=O)OC(C)(C)C)C(=O)Nc1ccc(Cl)cc1 | > 1000 | > 1000 | > 1000 | > 1000 |  |
| C=C(C[C@H](NC(=O)OC(C)(C)C)C(=O)OCC)C(N)=O | < 1000 | > 1000 | < 1000 | > 1000 |  |
| C=C(C[C@H](NC(=O)OC(C)(C)C)C(=O)OCC)C(=O)N1CCCCC1 | > 1000 | > 1000 | > 1000 | > 1000 |  |
